Results reported in article PMC6225502 (Journal of Clinical Oncology, 2018).

Experiments:
[1] = Safety and tolerability: treatment-related adverse events; format: in vivo, human
Summary of the method: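 Patients receiving ≥1 dose of oral epacadostat twice daily plus IV pembrolizumab every 3 weeks were assessed on day 1 of every cycle, at end of treatment and during follow-up. Liver function tests were run weekly for the first 6 weeks. AEs were graded per CTCAE v4.0 and summarized descriptively.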

[2] = format: in vivo, human
Summary of the method: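 Adults with advanced solid tumors took oral epacadostat 25, 50 or 100 mg twice daily with IV pembrolizumab 2 mg/kg every 3 weeks, or 300 mg twice daily with 200 mg every 3 weeks, in 3 + 3 + 3 escalation. Expansion cohorts of up to nine received 50, 100 or 300 mg with 200 mg. DLTs were protocol-specified AEs within the first 6 weeks. RP2D was set by expansion tolerability.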

[3] = Plasma pharmacokinetics of epacadostat; format: in vivo, human
IDO1 [4] = experiment: Pharmacokinetic-based projected IDO1 inhibition; design: species or system human
[5] = patients with advanced cancers; cited from earlier work
IDO1 [6] = details: doses ≥ 100 mg twice per day; ref [1][6]; cited from earlier work
[7] = pembrolizumab monotherapy reference data set; cited from earlier work
[8] = epacadostat 100 mg twice per day + pembrolizumab
[9] = epacadostat 300 mg twice per day + pembrolizumab

Molecule	Rate of AEs of special interest [1, 8]	Rate of grade 3/4 TRAEs [1, 8]	Rate of treatment-related dose interruptions [1, 8]	Rate of treatment-related dose reductions [1, 8]	Rate of AEs of special interest [1, 9]	Rate of grade 3/4 TRAEs [1, 9]	Rate of treatment-related dose interruptions [1, 9]	Rate of treatment-related dose reductions [1, 9]	DLTs observed ([2]; epacadostat 100 mg twice per day + pembrolizumab (15 patients))	Recommended phase II dose (RP2D) of epacadostat ([2]; plus pembrolizumab 200 mg every 3 weeks)	Dose dependence of plasma exposures (AUC and Cmax) ([3]; 25 to 300 mg twice per day + pembrolizumab)	Time of maximum observed plasma concentration ([3]; across doses)	Average concentrations at steady state relative to the IC50 associated with optimal target inhibition (IDO1 [4]; all patients who received epacadostat ≥ 100 mg twice per day)	Patients who achieved a minimum IDO1 inhibition of ≥ 50% (IDO1 [4]; epacadostat 100 mg twice per day)	Patients projected to have achieved ≥ 50% time-averaged IDO1 inhibition (IDO1 [4]; epacadostat 100 mg twice per day or 300 mg twice per day)	Patients projected to have achieved ≥ 50% time-averaged IDO1 inhibition (IDO1 [4]; steady state, all epacadostat doses)	Tolerability of single-agent epacadostat [5]	Inhibition of IDO1 activity and kynurenine levels (IDO1 [6])	Treatment-emergent antipembrolizumab antibody rate [7]
NS(=O)(=O)NCCNc1nonc1C(=NO)Nc1ccc(F)c(Br)c1 [Epacadostat]	6%	28%	22%	11%	30%	35%	45%	35%	grade 3 AST increased/grade 2 ALT increased and grade 2 nervous system disorder occurred in one patient each	100 mg twice per day	increased in an approximately dose-proportional manner	approximately 2 hours	exceeded the IC50	the majority of patients	all patients	> 90%	well tolerated	provide optimal inhibition of IDO1 activity and normalization of kynurenine levels	–
pembrolizumab	–	–	–	–	–	–	–	–	–	–	–	–	–	–	–	–	–	–	2.1%
